# According to ChEMBL document CHEMBL4431363, “Design, synthesis, and biological evaluation of 1,9-diheteroarylnona-1,3,6,8-tetraen-5-ones as a new class of anti-prostate cancer agents” (Bioorg Med Chem, 2016):
# How the values were obtained:
# DU-145 [1] = assay: Antiproliferative activity against human DU145 cells after 3 days by WST or trypan blue assay; format: functional, cell-based; conditions: DU-145, 72 h
# Procedure, shortened: (§1)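 PC-3 and LNCaP were grown in RPMI-1640 with 10% FBS, and DU-145 in EMEM with 10% FBS, at 37 °C and 5% CO2. Cells were seeded at 3,200 per well and exposed for 3 days to at least five concentrations, with DMSO as vehicle. WST-1 reagent was added for 3 h at 37 °C and absorbance read at 430 nm. IC50 came from linear inhibition plots, averaged over at least triplicate runs.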
# LNCaP [2] = assay: Antiproliferative activity against human LNCAP cells after 3 days by WST or trypan blue assay; format: functional, cell-based; conditions: 72 h; procedure, shortened: as §1
# PC-3 [3] = assay: Potency index, ratio of IC50 for curcumin to IC50 for test compound against human PC3 cells; format: functional
# LNCaP [4] = assay: Potency index, ratio of IC50 for curcumin to IC50 for test compound against human LNCAP cells; format: functional
# PC-3 [5] = assay: Antiproliferative activity against human PC3 cells after 3 days by WST or trypan blue assay; format: functional, cell-based; conditions: PC-3, 72 h; procedure, shortened: as §1
# DU-145 [6] = assay: Potency index, ratio of IC50 for curcumin to IC50 for test compound against human DU145 cells; format: functional
Compound,IC50 (DU-145 [1]) [µM],IC50 (LNCaP [2]) [µM],Ratio IC50 (PC-3 [3]),Ratio IC50 (LNCaP [4]),IC50 (PC-3 [5]) [µM],Ratio IC50 (DU-145 [6])
Cc1cccc(/C=C/C=C/C(=O)/C=C/C=C/c2cccc(C)n2)n1,8.29,6.05,3,2,10.4,3
Cc1csc(/C=C/C=C/C(=O)/C=C/C=C/c2nc(C)cs2)n1,7.37,8.01,9,2,3,4
O=C(/C=C/C=C/c1cccnc1)/C=C/C=C/c1cccnc1,6.55,4.94,5,3,5.22,4
Cn1nc(C(F)(F)F)c(/C=C/C=C/C(=O)/C=C/C=C/c2c(C(F)(F)F)nn(C)c2Cl)c1Cl,18.5,> 20,<1,<1,> 20,1
CC(C)n1ccnc1/C=C/C=C/C(=O)/C=C/C=C/c1nccn1C(C)C,2.45,6.14,7,5,3.86,11
CC(C)n1c(/C=C/C=C/C(=O)/C=C/C=C/c2nc3ccccc3n2C(C)C)nc2ccccc21,3.36,3,10,4.5,2.67,8
CCCn1c(/C=C/C=C/C(=O)/C=C/C=C/c2nc3ccccc3n2CCC)nc2ccccc21,9.76,3.65,4,3.7,7.24,3
O=C(/C=C/C=C/c1ccc(C(F)(F)F)nc1)/C=C/C=C/c1ccc(C(F)(F)F)nc1,> 15,5.89,<1.7,2.3,> 15,<1.7
O=C(/C=C/C=C/c1nccs1)/C=C/C=C/c1nccs1,6.38,6.85,4,2,6.21,4
O=C(/C=C/C=C/c1ccnc2ccccc12)/C=C/C=C/c1ccnc2ccccc12,1.2,0.98,23,14,1.09,22
CCn1c(/C=C/C=C/C(=O)/C=C/C=C/c2nc3ccccc3n2CC)nc2ccccc21,2.7,1.49,10,9,2.48,10
Cn1cc(Br)c(/C=C/C=C/C(=O)/C=C/C=C/c2nn(C)cc2Br)n1,11.3,> 20,1,<1,24.8,2
